MEKK2 WT-MEK5 = modulators of MEK5 binding to wildtype MEKK2, primary screen, biochemical, multiplex bead flow cytometry, Alexa488-MEK5. Mitogen-activated protein kinase kinase kinase 2 (Homo sapiens), Q9Y2U5. Alexa488-MEK5 binding to MEKK2 WT; actives lie on both sides. binding response (% of control), % at 10 µM. 290,000 tested, 1.1% active. AID 1531, 2009; in the data active means binding response below about 67% or above about 130%
Arrestin-AP2 inh = inhibitors of beta-arrestin/AP2 binding, primary screen, biochemical, GPCR trafficking, flow cytometry; FITC-arrestin peptide / GST-AP2 beads; AP2 beta2 appendage carries R879A mutation; 340,000 tested, 0.31% active; beta-arrestin 1 C-terminal peptide binding to AP2 beta2-adaptin appendage (human); inhibition, % at 10 µM;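 active means inhibition above a set limit, near 3 SD of compounds lacking own fluorescence, cut at about 54% in these data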
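Assay system: GST-AP2 R879A bound to glutathione beads, E. coli-expressed; Medium: PBS with 0.05% Tween 20 and 0.1% BSA; Also added: fluorescein-tagged arrestin peptide at 50 nM final; Timing: 12 min plus 1 h, RT; Measured by: flow cytometry, FL1 (488/535 nm); Evaluation: percent drop in bead-associated FITC signal.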
MEKK2 mut-MEK5 = MEK5 binding signal on mutant MEKK2 PB1, primary screen, biochemical, multiplex bead flow cytometry, Alexa488-MEK5; Alexa488-MEK5 binding to MEKK2 mutant; percent response, % at 10 µM; 290,000 tested, 0.35% active; AID 1530, 2009; in the data active means percent response above about 24%, passing the limit was not always enough
MEKK3 PB1 HTS = modulators of MEKK3-MEK5 PB1 binding, primary screen, biochemical, wildtype MEKK3, multiplex bead flow cytometry, Alexa488-MEK5 | Mitogen-activated protein kinase kinase kinase 3 (Homo sapiens), Q99759 | bead-based flow cytometry, Alexa488-MEK5 binding to MEKK3; actives lie on both sides; 0 = blocked by unlabeled MEK5, 100 = vehicle | binding response (% of control), % at 10 µM | 290,000 tested, 1.4% active | AID 1529, 2009;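 active means binding response more than 3 SD above or below the average of its plate-row segment, actives on both sides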;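 further: Alexa488 bead fluorescence after subtracting the streptavidin-only scavenger bead signal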
Target sequence (Q99759 whole entry, looked up): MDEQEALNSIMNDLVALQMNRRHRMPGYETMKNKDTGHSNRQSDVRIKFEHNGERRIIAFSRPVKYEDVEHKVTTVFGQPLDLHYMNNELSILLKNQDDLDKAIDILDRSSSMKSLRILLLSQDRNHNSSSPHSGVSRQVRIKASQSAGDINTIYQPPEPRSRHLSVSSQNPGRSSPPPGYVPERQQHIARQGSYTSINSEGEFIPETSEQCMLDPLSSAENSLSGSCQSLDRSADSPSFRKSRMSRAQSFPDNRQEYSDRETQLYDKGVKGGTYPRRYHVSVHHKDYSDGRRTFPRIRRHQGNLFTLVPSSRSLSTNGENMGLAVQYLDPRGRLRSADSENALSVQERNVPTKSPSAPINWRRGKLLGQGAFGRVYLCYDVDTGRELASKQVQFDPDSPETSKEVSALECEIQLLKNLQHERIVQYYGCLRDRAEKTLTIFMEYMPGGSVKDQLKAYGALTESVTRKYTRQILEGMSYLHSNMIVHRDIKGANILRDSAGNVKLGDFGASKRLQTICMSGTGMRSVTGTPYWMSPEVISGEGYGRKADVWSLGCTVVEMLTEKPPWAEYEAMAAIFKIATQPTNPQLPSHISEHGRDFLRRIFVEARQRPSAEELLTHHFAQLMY
MEKK2wt confirm = modulators of MEK5 binding to wildtype MEKK2, confirmation, biochemical, single concentration, multiplex bead flow cytometry; Alexa488-MEK5 binding to MEKK2 WT; actives lie on both sides; shares compounds with MEKK3 PB1 HTS; 5,900 tested, 2.4% active; binding response (% of control), % at 10 µM; in the data active means binding response below about 16% or above about 210%; inactive means in between
MEKK2mut-MEK5 = mutant MEKK2 PB1-MEK5 binding signal retest – biochemical, single concentration, multiplex bead flow cytometry, confirmation; Alexa488-MEK5 binding to MEKK2 mutant; percent response, % at 10 µM; shares compounds with MEKK3 PB1 HTS; 5,900 tested, 2% active; in the data active means percent response mostly above about 71%, no sharp cut-off; inactive means mostly below about 38%;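 further: higher means compound restores mutant binding toward wildtype level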
MEKK3-MEK5 inh = MEKK3 wild-type PB1 binding to MEK5, inhibitors, confirmation, biochemical, bead multiplex flow cytometry, single concentration, wildtype; Alexa488-MEK5 binding to MEKK3; stronger effect = lower value; binding response (% of control), % at 10 µM; shares compounds with MEKK3 PB1 HTS; 5,900 tested, 1.8% active;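 active means binding response below 72% of control, or above a set upper limit, though filed actives all read lower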
Hits are given with their value; n = inactive; x = no result shown; [ ] = remark or other dose. This is a sample that favours compounds with a hit; in the whole collection about 2.3% have one here.

SMILES | MEKK2 WT-MEK5 | Arrestin-AP2 inh | MEKK2 mut-MEK5 | MEKK3 PB1 HTS | MEKK2wt confirm | MEKK2mut-MEK5 | MEKK3-MEK5 inh
Cn1c(OCc2cccnc2)nc2c1c(=O)n(Cc1ccc(F)cc1)c(=O)n2C | n | n | n | 71[inhibitor] | n | n | n
O=S(=O)(/C=C/c1ccccc1)N1CCN(c2ccc(F)cc2)CC1 | n | n | n | 74[inhibitor] | n | n | n
Cc1cccc(N2CCN(C(=O)c3cc(S(=O)(=O)N4CCCC4)cn3C)CC2)c1C | n | n | n | n | x | x | x
CN(C)CC/C=C1\c2ccccc2Sc2ccc(Cl)cc21 | 164.0 | n | n | 72.0[inhibitor] | n | n | n
CN1CCN(CCCNCc2cn(CCC#N)c3ccccc23)CC1 | 168 | n | 25 | n | n | n | n
CN1CCc2c(sc3c2c(=O)n(-c2ccc(Cl)cc2)c2nncn32)C1 | n | n | n | 122 | n | n | n
COc1nc(Nc2ccccc2F)nc(OC)n1 | n | n | 25 | n | n | n | n
COCCCNC(=O)c1ccc2nc(Cc3ccc(OC)cc3)oc2c1 | 16.0[inhibitor] | n | n | 38.0[inhibitor] | n | n | n
C=CCC(NCc1ccco1)c1ccc(OC)c(OC)c1 (configuration not stated) | -1.0[inhibitor] | n | n | 0.0[inhibitor] | n | n | n
Cc1cc(Cl)ccc1NC(=O)CCC(=O)O | n | n | n | 135 | n | n | n
CC(c1ccncc1)C(C)c1ccncc1 (configuration not stated) | x | n | x | x | x | x | x
COc1ccc(-c2csc(NC(=O)c3ccc(N4C(=O)CCC4=O)cc3)n2)cc1 | n | n | n | n | x | x | x
CCOC(=O)C1=C(c2ccccc2)NC(N)=NC1c1ccc(OCc2ccc(C(=O)OC)cc2)cc1 (configuration not stated) | 194.0 | n | n | n | 260.0 | 76.0 | n
CC(C)(C)C(=O)O/N=C(\N)Cc1ccc(-c2csnn2)cc1 | n | n | n | n | x | x | x
Fc1ccc(-c2nnc(Cc3ccc(Cl)cc3)o2)cc1 | n | n | n | n | x | x | x
Cc1ccc(NC(=O)CSc2ncc(S(=O)(=O)c3ccccc3)c(=O)[nH]2)cc1C | n | n | n | n | x | x | x
CC(C)Nc1cc(C(C)(C)C)nc2c(-c3ccccc3)cnn12 | n | n | n | n | x | x | x
COc1cc(/C=C/C(=O)OCC(=O)Nc2cc(C(F)(F)F)ccc2N2CCOCC2)ccc1O | n | n | n | 152 | n | n | n
COCC(=O)OCC(=O)Nc1cc([N+](=O)[O-])ccc1Cl | n | n | n | n | x | x | x
O=C(C[n+]1ccc(-c2cc(C(=O)Nc3cccc(C(F)(F)F)c3)c3ccccc3n2)cc1)c1cccc([N+](=O)[O-])c1 | 158 | n | n | n | n | 99 | n
CCOC(=O)NN1C(=O)c2ccccc2NC1c1ccc(N(C)C)cc1 (configuration not stated) | n | n | n | 144.0 | n | n | n
O=C(NCc1ccco1)C1CC(c2ccc(Cl)c(Cl)c2)=NO1 (configuration not stated) | 42.0[inhibitor] | n | n | 39.0[inhibitor] | n | n | n
CCOC(=O)NN1C(=O)c2ccccc2NC1c1ccccc1 (configuration not stated) | n | n | n | 149.0 | n | n | n
Cc1cnc(C(=O)Nc2cccc(-c3nnc4n3CCCCC4)c2)cn1 | n | n | n | n | x | x | x
S=c1[nH]cnc2sc(Nc3ccccc3)nc12 | n | n | n | n | x | x | x
O=C(CCn1nc(-c2ccc(Cl)cc2)ccc1=O)NCCCN1CCCCCC1 | 193.0 | n | 50.0 | n | n | n | n

Assay outcomes from PubChem BioAssay.
